Compound activity: PubChem BioAssay, Broad Institute
XiGFP reactiv: reactivates the inactive X chromosome in mouse fibroblasts | actives 0.055% (n = 360,000) | activation, % at 7.58 µM | XiGFP mouse fibroblasts, % GFP-positive cells imaging, 3 d; cells co-treated with 5-aza-dC sensitizer; scaled so ellipticine positive control = 100%;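 active = mean normalized replicate activation at least 10% and every replicate at or above 10%; inconclusive = only one of the two criteria met; inactive = mean below 10% and not all replicates reach 10%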;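 also: 0% = median of on-plate neutral control wells and 100% = ellipticine 6 µM median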
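Assay system: SV40-immortalized XiGFP fibroblast cells, line 68-5-11; buffer or medium: DMEM plus 5-aza-dC sensitizer; compound: one concentration, pinned; timing: compounds 3 days, fix/stain 15 min at room temperature; benchmarks: positive control ellipticine, 6 µM final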
Vif imaging: blocks HIV Vif function; HEK293T cells, Vif self-association by quenched fluorescence, imaging, 24 h; inhibition, % at 7.49 µM; actives 0.35% (n = 340,000); AID 602346; in the data active = inhibition above about 50%, passing the limit was not always enough; inconclusive = no clear call, values can overlap the other calls; inactive = below about 31%
esBAF inh: SWI/SNF esBAF complex inhibition; actives 2% (n = 350,000); mouse ES cells, Bmi1-luciferase knock-in reporter, 24 h; 100% = twice the neutral-well signal; AID 602393; reporter increase, % at 12.5 µM; in the data active = activation above about 40%; inconclusive = no clear call, values can overlap the other calls;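 also: 0% = median of the plate's neutral control wells and 100% = double that signal; a rise in the Bmi1 reporter signal indicates esBAF inhibition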
MITF TRPM1 HTS: MITF TRPM1 promoter activation in melanoma cells | SK-MEL-5 TRPM1-promoter luciferase, 24 h; % of positive control, neutral wells = 0 | activation, % at 12.5 µM | actives 0.75% (n = 300,000);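 active = mean activation of at least 80% with every replicate also reaching 80%; inconclusive = mean reaches 80% but some replicate falls short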;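 also: 0% = neutral control wells and 100% = parthenolide positive control wells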
Wnt act: Wnt/beta-catenin pathway activation; Wnt/beta-catenin reporter cell assay, activator, plate reader; activation, % at 9.35 µM; actives 1.2% (n = 300,000); AID 743398; in the data active = activation above about 30%, passing the limit was not always enough; inconclusive = no clear call, values can overlap the other calls;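 also: 0% = neutral control wells and 100% = positive control wells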
Ring1 derepress: confirmation of esBAF inhibitors: Ring1 de-repression in mouse ESCs. shares compounds with esBAF inh. mouse ESC E14, Ring1 mRNA RT-qPCR fold change. 550 tested, under 10 active. fold change at 33 µM;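 active = Ring1 gene expression raised more than 2-fold over untreated cells in both replicates at either tested dose; inconclusive = only one replicate above 2-fold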;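 also: Ring1 transcript normalised to actin housekeeping signal by TaqMan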
esBAF Fgf4 qPCR: esBAF inhibition confirmed by Fgf4 repression | AID 743177 | shares compounds with esBAF inh | actives 4% (n = 550) | mouse ESC E14, Fgf4 mRNA qPCR fold change; active compounds read low | Fgf4 expression fold change at 33 µM;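 active = Fgf4 expression under 0.8 fold of control in both repeat measurements at one or both tested doses; inconclusive = under 0.8 fold in just a single repeat measurement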;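 also: Fgf4 transcript normalised to actin in duplex TaqMan qPCR; cells exposed to compound for 24 h before lysis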
Bmi1 derepress: esBAF inhibition confirmed by Bmi1 de-repression. mouse ESE14 ES cells, Bmi1 mRNA qPCR fold; active compounds read high. shares compounds with esBAF inh. fold change at 33 µM. 550 tested, under 10 active. AID 743180;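 active = Bmi1 expression fold change above 6 at either tested concentration, seen in replicate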;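 also: higher fold means more Bmi1 de-repression and stronger esBAF inhibition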
A549 cytotox: A549 cell cytotoxicity; 550 tested, under 10 active; shares compounds with esBAF inh; cell viability change % (negative = cytotoxic), % at 25 µM, hits read low; plate reader; call rule not given here
HepG2 tox SP: cytotoxicity in HepG2 cells; plate reader; active compounds read low; activity change, negative = inhibition, % at 25 µM; actives 4% (n = 550); shares compounds with esBAF inh; AID 743189; in the data active = activity change below about -50%
HEK293 tox SP: cytotoxicity in HEK293 cells; shares compounds with esBAF inh; plate reader; activity change, negative = inhibition, % at 25 µM, hits read low; actives 3% (n = 550); AID 743190; in the data active = activity change below about -38%, passing the limit was not always enough
The depositor's hits bear a star; ? = inconclusive; . = not tested or not shown. This is a sample that favours compounds with a hit; in the whole collection about 2.6% have one here.

SMILES | XiGFP reactiv | Vif imaging | esBAF inh | MITF TRPM1 HTS | Wnt act | Ring1 derepress | esBAF Fgf4 qPCR | Bmi1 derepress | A549 cytotox | HepG2 tox SP | HEK293 tox SP
CC(=O)N(C)C[C@@H]1Oc2ccc(NS(C)(=O)=O)cc2C(=O)N(C)C[C@H]1C | 0 | . | . | . | . | . | . | . | . | . | .
COc1ccc(-c2cc(C(=O)N3CCN(c4ccccc4)CC3)no2)cc1 | 0 | -7 | 60* | 55 | -3 | 1.3 | 0.93 | 1.6 | 4 | 34 | -9
CC1CCCN(C(=O)CNC(=O)c2sc3ccccc3c2Cl)C1 (configuration not stated) | 0 | -12 | 82* | 126* | 24 | 0.95 | 1 | 1.3 | 0 | 2 | -7
CC1(C)CNC(=O)c2sc(NC(=O)c3ccccc3)nc2C1 | 3 | 5 | 84* | 91* | 0 | 1.1 | 1 | 1.5 | -2 | -26 | -24
CC1CCc2c(sc(NC(=O)c3cccn3C)c2C(N)=O)C1 (configuration not stated) | 0 | -12 | 71* | 37 | 8 | 1.1 | 1 | 1.5 | -11 | -17 | -19
c1ccc(CCNc2nc3ccccc3s2)cc1 | . | 5 | 55* | . | . | 1.2 | 1 | 1.8 | -9 | -1 | -23
O=[N+]([O-])c1ccc(Nc2ccc(Cl)cc2)nc1 | 0 | -1 | . | 16 | 4 | . | . | . | . | . | .
Cc1ccc(OCc2cc(C(=O)NC(C)Cc3cccnc3)no2)cc1C (configuration not stated) | 0 | 0 | 72* | 63 | 18 | 1.1 | 1 | 1.9 | 0 | -12 | -11
CN(C)C(=O)c1cccc(-c2ccc([C@@H]3[C@@H](CO)N4C(=O)CNC[C@@H]34)cc2)c1 | 0 | . | . | . | . | . | . | . | . | . | .
Fc1cc(Cl)cc2ccc(-c3ccccc3)nc12 | 0 | -3 | 56* | . | 6 | 1.5 | 0.98 | 1.8 | 9 | 67 | -5
CS(=O)(=O)c1ccccc1C(=O)Nc1ccc(-c2nc3ccccc3o2)cc1 | 0 | 16 | 67* | 72 | 22 | 1.2 | 1.1 | 2.2 | -6 | 0 | 4
CNC[C@@H]1OCCCC[C@H](C)Oc2ccc(NC(=O)Nc3ccc(C(F)(F)F)cc3)cc2C(=O)N([C@@H](C)CO)C[C@@H]1C | 0 | . | -9 | . | . | . | . | . | . | . | .
C[C@@H]1CN([C@@H](C)CO)C(=O)c2cc(NC(=O)C3CCCCC3)ccc2O[C@@H](C)CCCCO[C@@H]1CN(C)C(=O)Nc1ccc2c(c1)OCO2 | 0 | . | 4 | . | . | . | . | . | . | . | .
O=C(Nc1cccc(O)c1)c1ccc(Br)cc1 | . | . | 57* | 71 | . | 1 | 1.1 | 1.3 | -7 | -11 | -18
C[C@H]1CN([C@@H](C)CO)C(=O)c2cccc(NC(=O)Nc3ccc4c(c3)OCO4)c2O[C@@H]1CN(C)S(=O)(=O)c1cn(C)cn1 | -1 | . | -7 | . | . | . | . | . | . | . | .
CC(=O)Nc1nc(-c2ccc(-c3ccccc3)cc2)cs1 | 0 | . | 68* | . | 40* | 0.95 | 0.89 | 1.5 | -12 | -35 | 0
CC(C)C(=O)Nc1ccc2nn(-c3ccc(F)cc3)nc2c1 | . | -2 | 2 | . | . | . | . | . | . | . | .
Nc1ccc2c(c1)C(=O)c1ccc(N)cc1-2 | 0 | 9 | 76* | 32 | -2 | 1.2 | 0.94 | 1.7 | 0 | -3 | 6
Cc1sc(NC(=O)c2cccs2)nc1-c1ccccc1 | . | -4 | 64* | . | 47* | 2.5* | 0.96 | 2.5 | -5 | 12 | 10
CN(Cc1nccs1)C(=O)c1ccc2nc(Cc3ccccc3F)oc2c1 | 0 | 4 | 67* | 113* | 26 | 1.2 | 0.94 | 1.4 | -6 | -18 | -12
O=C(C[C@H]1CC[C@H]2[C@@H](COC[C@H](O)CN2Cc2ccncc2)O1)NCc1ccncc1 | 0 | . | 0 | . | . | . | . | . | . | . | .
Cn1c2ccccc2c(=O)c2ccc(Cl)cc21 | 0 | 3 | 31 | . | 5 | . | . | . | . | . | .
CC(=O)Nc1ccc(N/C=C(\C=O)c2nc3ccccc3o2)cc1 | 0 | -8 | 4 | -25 | -3 | . | . | . | . | . | .
CCC(=O)N1CC2(C1)CN(S(C)(=O)=O)[C@@H](CO)c1[nH]c3cc(OC)ccc3c12 | 0 | . | . | . | . | . | . | . | . | . | .
CCCN1C(=O)c2ccc(C(=O)NC3=NCCS3)cc2C1=O | . | 12 | 20 | 1 | . | . | . | . | . | . | .
SMILES | XiGFP reactiv | Vif imaging | esBAF inh | MITF TRPM1 HTS | Wnt act | Ring1 derepress | esBAF Fgf4 qPCR | Bmi1 derepress | A549 cytotox | HepG2 tox SP | HEK293 tox SP
Fc1ccc(-c2nnc(-c3ccc(Cl)cc3Cl)o2)cc1 | 0 | 25 | 31 | . | 20 | . | . | . | . | . | .
Cc1nc2ccccc2c(=O)n1Nc1cccc(Cl)c1 | 0 | . | . | -3 | -5 | . | . | . | . | . | .
CCCCc1nc2cc(C(=O)N3CCN(c4nc(C)cnc4C)CC3)ccc2o1 | 0 | -22 | 64* | ? | 4 | 1 | 0.91 | 1.1 | -8 | 0 | -22
COc1ccc2oc(C(=O)N3CCN(S(=O)(=O)c4ccc(F)cc4)CC3)c(C)c2c1 | 0 | 1 | 0 | 11 | -1 | . | . | . | . | . | .
COc1ccc(-c2noc(CCCC(=O)N3CCN(c4cc(C)ccc4C)CC3)n2)cc1 | 0 | . | 62* | 66 | 1 | 1.2 | 1 | 1.6 | -3 | 2 | -13
COC(=O)c1sc(Nc2ccccc2)nc1C | . | -5 | 65* | 79 | -1 | 1 | 1.3 | 1.2 | 6 | -23 | -1
Fc1ccc2nc(-c3ccccc3)ccc2c1 | 0 | . | 60* | . | 18 | 1.1 | 0.82 | 1.7 | -4 | -58* | -6
Cc1ccc(C)c(N2CCN(C(=O)CCc3nc(-c4cccc(Cl)c4)no3)CC2)c1 | 0 | . | 90* | 73 | 0 | 1.1 | 1.2 | 0.86 | 2 | -37 | 0
O=C(C[C@@H]1CC[C@@H]2[C@H](COC[C@@H](O)CN2S(=O)(=O)c2cccc(Cl)c2)O1)NCCCN1CCOCC1 | 0 | . | -13 | . | . | . | . | . | . | . | .
C[C@H](CO)N1C[C@H](C)[C@@H](CN(C)Cc2ccc(-c3ccccc3)cc2)Oc2c(NC(=O)Nc3ccccc3)cccc2C1=O | 0 | . | . | . | . | . | . | . | . | . | .
O=C(O)c1ccc(-c2noc(-c3ccccc3C(F)(F)F)n2)cc1 | 0 | 32 | 36 | 40 | ? | . | . | . | . | . | .
CCOC(=O)Cc1csc(NC(=O)c2sc3nc4ccc(C)cc4cc3c2N)n1 | . | -9 | 6 | . | . | . | . | . | . | . | .
